Rows were chosen to be rich in hits. Some 3.1% of all compounds tested hit in one or more screens of this group.
MEKK2wt PB1 HTS – raises or lowers MEK5 binding to wildtype human MEKK2 PB1 domain. bead flow cytometry, Alexa488-MEK5 binding to MEKK2 WT; actives lie on both sides. binding response (% of control), % at 10 µM. Q9Y2U5. hit rate 1.1% among 290,000. AID 1531; in the data active = binding response below about 67% or above about 130%
MEKK2mut PB1 HTS – signal of MEK5 binding to mutant human MEKK2 PB1 domain. bead flow cytometry, Alexa488-MEK5 binding to MEKK2 mutant. percent response, % at 10 µM. hit rate 0.35% among 290,000; in the data active = percent response above about 24%, passing the limit was not always enough
PREPL inh – inhibitors of human prolyl oligopeptidase-like enzyme PREPL; Q4J6C6; recombinant PREPL, fluorescence polarization activity-based probe; inhibition, % at 5.96 µM; hit rate 0.68% among 320,000; in the data active = inhibition above about 43%;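 also: 0% = enzyme with DMSO and 100% = wells lacking enzyme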
Apaf-1 inh – human Apaf-1 inhibition. reconstituted apoptosome caspase-3 activity, DEVD-Rh110 fluorescence. inhibition, % at 20 µM. hit rate 0.71% among 330,000; active = inhibition of at least 40% at 20 µM;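 also: plate controls were DMSO wells for no effect and DEVD-CHO caspase inhibitor wells for full effect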
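Material: cell-free apoptosome with Apaf-1, procaspase-3 and caspase-9; Buffer or medium: Hepes pH 7.5 with detergent and BSA; Reagent: cytochrome c trigger plus (Z-DEVD)2-Rh110 caspase-3 substrate; Times: compound with Apaf-1, dATP, procaspase-3 30 min, then 50 min reaction, room temperature; Technique: Rh110 fluorescence intensity.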
UBC13 polyUb – blocks human UBC13 polyubiquitin chain formation | hit rate 0.47% among 330,000 | TR-FRET | inhibition, % at 20 µM | P61088; in the data active = inhibition above about 45%, passing the limit was not always enough
MEKK3 PB1 HTS – modulators (inhibitors or enhancers) of MEK5 binding to human MEKK3 PB1 domain. Q99759. bead-based flow cytometry, Alexa488-MEK5 binding to MEKK3; actives lie on both sides; 0 = blocked by unlabeled MEK5, 100 = vehicle. binding response (% of control), % at 10 µM. hit rate 1.4% among 290,000;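 active = binding response more than 3 SD above or below the average of its plate-row segment, actives on both sides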;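 also: Alexa488 bead fluorescence after subtracting the streptavidin-only scavenger bead signal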
Target sequence (Q99759 whole entry, looked up, the tested form may be a part): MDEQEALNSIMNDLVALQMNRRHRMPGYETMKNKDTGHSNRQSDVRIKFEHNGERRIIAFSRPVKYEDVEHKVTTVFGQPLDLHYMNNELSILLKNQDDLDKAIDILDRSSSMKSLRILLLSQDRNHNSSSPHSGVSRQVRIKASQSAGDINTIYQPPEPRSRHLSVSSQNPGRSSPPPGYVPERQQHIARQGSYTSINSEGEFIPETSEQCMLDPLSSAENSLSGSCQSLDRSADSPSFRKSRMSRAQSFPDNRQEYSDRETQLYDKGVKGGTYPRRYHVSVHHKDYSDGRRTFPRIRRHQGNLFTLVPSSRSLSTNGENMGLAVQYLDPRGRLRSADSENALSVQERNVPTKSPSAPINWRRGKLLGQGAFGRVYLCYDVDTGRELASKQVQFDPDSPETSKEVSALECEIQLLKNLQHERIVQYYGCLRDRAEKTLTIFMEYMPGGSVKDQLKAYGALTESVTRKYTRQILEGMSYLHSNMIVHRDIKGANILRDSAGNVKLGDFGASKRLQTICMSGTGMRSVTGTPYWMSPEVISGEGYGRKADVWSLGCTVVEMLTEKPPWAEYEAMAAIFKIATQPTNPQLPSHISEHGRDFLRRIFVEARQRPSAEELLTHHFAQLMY
MEKK2wt confirm – raises or lowers MEK5 binding to wildtype human MEKK2, retest; hit rate 2.4% among 5,900; shares compounds with MEKK3 PB1 HTS; bead flow cytometry, Alexa488-MEK5 binding to MEKK2 WT; actives lie on both sides; binding response (% of control), % at 10 µM; AID 1892; in the data active = binding response below about 16% or above about 210%; inactive = in between
MEKK2mut confirm – signal of MEK5 binding to mutant human MEKK2, retest. shares compounds with MEKK3 PB1 HTS. bead flow cytometry, Alexa488-MEK5 binding to MEKK2 mutant. percent response, % at 10 µM. hit rate 2% among 5,900; in the data active = percent response mostly above about 71%, no sharp cut-off; inactive = mostly below about 38%;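 also: higher means compound restores mutant binding toward wildtype level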
MEKK3 confirm – MEKK3-MEK5 PB1 inhibition, single concentration confirmation; shares compounds with MEKK3 PB1 HTS; bead flow cytometry, Alexa488-MEK5 binding to MEKK3; stronger effect = lower value; binding response (% of control), % at 10 µM; hit rate 1.8% among 5,900;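 active = binding response below 72% of control, or above a set upper limit, though filed actives all read lower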;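 also: 100% = DMSO only wells and 0% = binding blocked by excess unlabeled MEK5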
Active calls of the source: *; / = no result shown; [ ] = another dose, or the depositor's remark.

SMILES	MEKK2wt PB1 HTS	MEKK2mut PB1 HTS	PREPL inh	Apaf-1 inh	UBC13 polyUb	MEKK3 PB1 HTS	MEKK2wt confirm	MEKK2mut confirm	MEKK3 confirm
CCOc1nc2cnccc2n(CC(=O)Nc2ccc(C)c(C)c2)c1=O	100	3	-10	-3	-4	98	/	/	/
Cc1ccc(S(=O)(=O)c2c(C)cc(-c3ccccc3)[nH]c2=O)cc1	134*	7	-19	-2	2	143*	102	-1	103
Cc1ccc(C(C)C)c(OCC(=O)N/N=C/c2ccc(S(=O)(=O)O)o2)c1	119	25	3	-11	-5	130*	95	-6	100
Cc1ccc(S(=O)(=O)NCCNS(=O)(=O)c2ccc(C)cc2)cc1	108	9	-1	3	5	105	/	/	/
COC(=O)C1=NN(C(C)=O)C2(CC(=O)N(c3cccc(C)c3)C2=O)C1 (centres undefined)	108	1	-4	1	-7	116	/	/	/
O=C(Oc1ccccc1N1C(=O)C2CCCCC2C1=O)c1ccccc1 (centres undefined)	/	/	-8	8	3	/	/	/	/
N=C1S/C(=C\c2ccccc2)C(=O)N1c1ccc(F)cc1	111	1	-9	-11	-14	138*	99	-5	97
COc1ccc(C)cc1NC(=O)CN1CCN(S(=O)(=O)c2ccc3ccccc3c2)CC1	/	/	-6	12	0	/	/	/	/
COc1ccc(CCNC(=O)Cn2cnc3ccccc3c2=O)cc1OC	105	0	3	-3	-3	129*	105	-1	100
O=C(Nc1ccccc1)/C(=C\c1ccncc1)NC(=O)c1ccccc1	120	6	1	3	-1	131*	96	-2	94
Oc1ccc(-c2cnc3ccccc3n2)cc1	/	/	-8	-13	5	/	/	/	/
Cc1ccc(N/C(CSC(N)=O)=N/S(=O)(=O)c2ccccc2)cc1	116	4	-2	-1	-9	125*	99	-2	105
Cc1onc(-c2ccccc2)c1C(=O)Nc1sc2c(c1C(N)=O)CCC2	2.0*[inhibitor]	-15	19	14	-11	2.0*[inhibitor]	106	0	98
COc1ccc(C)cc1NC(=O)CN(C)C1CCCCC1	104	6	3	6	2	103	/	/	/
COC(=O)C/C=C/N(Cc1ccccc1OC)S(=O)(=O)CCl	/	/	/	7	/	/	/	/	/
COc1ccc(C(CCN2CCCC(C)C2)c2c(OC)cc(OC)c3c(C)cc(=O)oc23)cc1 (centres undefined)	138*	7	-17	20	25	120	117	6	104
COC(=O)/C(=N\OCc1ccc(C#N)cc1)c1c(C)nn(C)c1C	96	-6	10	2	0	97	/	/	/
Cc1cc2oc(=O)cc(CSc3nnc(-c4cccs4)o3)c2cc1C(C)C	99	0	2	16	3	134*	96	-3	101
COc1cc(C(=S)N2CCCCC2)ccc1OCC(=O)N1CCCC1	118	5	17	1	1	124*	99	-2	104
CCN1CCN(Cc2ccc(NC(=O)c3cc(NC(=O)c4ccno4)cc(OC)c3)cc2C(F)(F)F)CC1	111	6	1	15	27	76	/	/	/
CCN(CC1CCCN(CCc2cccc(F)c2)C1)C(=O)c1cc2ccccc2o1 (centres undefined)	107	10	-22	8	8	102	/	/	/
COCCNc1nnc(SCC(=O)Nc2sc3c(c2C(=O)c2ccccc2)CCCC3)s1	106	0	25	20	7	131*	99	-4	102
COc1cc2c(cc1OC)CN(C(=O)C1CCC(=O)N(CCCN3CCOCC3)C1)CC2 (centres undefined)	103	-1	14	-6	1	102	/	/	/
C#CCOCCOCCOCCNc1nc(N2CCN(C(=O)[C@H](CCC(=O)O)n3cc(C(N)Cc4ccc(O)cc4)nn3)CC2)nc(N2CCN(C(=O)[C@H](Cc3ccc(O)cc3)n3cc(C(N)[C@H](C)CC)nn3)CC2)n1 (some centres undefined)	76	2	/	6	-3	85	/	/	/
O=C(Nc1ccc(C(F)(F)F)cc1)c1cc(S(=O)(=O)NCC2COc3ccccc3O2)ccc1F (centres undefined)	123	1	-3	14	18	136*	122	13	103
SMILES	MEKK2wt PB1 HTS	MEKK2mut PB1 HTS	PREPL inh	Apaf-1 inh	UBC13 polyUb	MEKK3 PB1 HTS	MEKK2wt confirm	MEKK2mut confirm	MEKK3 confirm
CC1(C)CC(=O)C2=C(C1)N1C(=C(C#N)C2c2ccc(Cl)cc2)N=C(N)c2ccccc21 (centres undefined)	2.0*[inhibitor]	-14	8	15	2	1.0*[inhibitor]	93	-3	101
CC(C)NC(=O)C(=O)NNC(=O)C12CC3CC(CC(C3)C1)C2	103	24*	-3	-2	-4	110	107	0	102
COc1ccc(-n2c(C)nnc2SCC(=O)N2CCOCC2)cc1	111	7	-8	0	-1	111	/	/	/
CCOc1ccc(OCCC(=O)OCC(=O)Nc2ccc(Cl)cn2)cc1	/	/	2	12	-1	/	/	/	/
CCN(CC)C(=O)CSc1nnc(-c2ccc(O)cc2)n1CC1CCCO1 (centres undefined)	133	11	-2	3	-10	136*	104	5	106
COc1cc(C2NC(=S)NC3=C2CCc2ccccc23)cc(OC)c1OC (centres undefined)	109	0	14	-1	7	142*	98	1	104
CCCC1O[C@@H]2C[C@H]3[C@@H]4CCC5=CC(=O)C=C[C@]5(C)[C@H]4[C@@H](O)C[C@]3(C)[C@]2(C(=O)CO)O1 (some centres undefined)	103	2	3	2	-15	70*[inhibitor]	103	0	103
CCOC(=O)C(Cc1ccc(NC(C)=O)cc1)N1C(=O)c2ccccc2C1=O (centres undefined)	/	/	12	3	-6	/	/	/	/
O=C1OC(/C(=C\Nc2cc(Cl)ccc2O)[N+](=O)[O-])c2ccccc21 (centres undefined)	52	-17	12	17	-76	38*[inhibitor]	100	-1	103
CCOC(=O)c1nn(-c2ccccc2)c(=O)c2c(NC(C)=O)scc12	96	-6	0	-7	-3	102	/	/	/
COc1cc2c3nnc(-c4ccccc4)c-3cn(Cc3ccc(F)cc3)c2cc1OC	166*	36	-11	13	20	99	187	48	113
N=c1c2c(-c3ccccc3)c(-c3ccccc3)n(Cc3ccco3)c2ncn1Cc1ccco1	152*	41*	11	29	37	112	155	25	104
CC(C)COCC1CC2(CC(C)C(=O)CC2=O)C(=O)O1 (centres undefined)	125	17	12	3	-7	123*	89	-10	85
Cc1cccc(N(C(=O)c2snc(C(N)=O)c2N)C(C(=O)NC2CCCC2)c2ccncc2)c1 (centres undefined)	101	2	-4	4	25	101	/	/	/

Source: PubChem (several laboratories)
